Published values collected from several papers.
Protocols differ between the studies behind these lines.
Target: Tyrosine-protein kinase BTK (BTK, Homo sapiens, UniProt Q06187)

| Structure (SMILES) | test | conditions | remaining binding [%] |
| --- | --- | --- | --- |
| Cc1ccc(-n2nc(C(C)(C)C)cc2NC(=O)Nc2ccc(-n3c(N)c(C(N)=O)c4nc5ccc(NCCCN)cc5nc43)cc2)cc1 | cell-free assay, competition with immobilised ligand | 1 µM | 3.3 |
| CN(C)c1nccc(-c2cnn3ncccc23)n1 | binding | 1 µM | 85 |
| N#Cc1ccccc1CSc1nnc2c(n1)[nH]c1ccccc12 | binding, competition with immobilised ligand | 10 µM | 100 |
| CS(=O)(=O)N1CCCC(NC(=O)[C@H](CCC2CCCCC2)NC(=O)c2ccc(CNc3ncnc4c3nnn4-c3ccccc3)cc2)C1 (stereo partly drawn) | cell-free assay, competition with immobilised ligand | 0.1 µM | 100 |
| C[C@@H]1CN(c2ccc3ncc(-c4ccc5[nH]nc(C6CC6)c5c4)n3n2)C[C@H](C)O1 | binding, competition with immobilised ligand | 50 nM | 67 |
| O=C(NCC1CCOCC1)c1n[nH]cc1NC(=O)c1c(F)cccc1F | binding, competition with immobilised ligand | 1 µM | 91 |
| CN(CCCC(F)(F)F)c1nccc(-c2cnn3ncccc23)n1 | binding | 1 µM | 100 |
| Cc1cnc(Nc2ccc(C(=O)N3CCC(N4CCCC4)CC3)cc2)nc1-c1cc2ccccc2s1 | binding, competition with immobilised ligand | 1 µM | 54 |
| O=C(Nc1cccnn1)N1CC(C/C=C/c2cncc(Oc3ccc(C(F)(F)F)cn3)n2)C1 | cell-free assay, competition with immobilised ligand | 1 µM | 59 |
| COc1cnc(Nc2cccc(S(N)(=O)=O)c2)nc1N1CCN(c2ccccc2)CC1 | binding, competition with immobilised ligand | 1 µM | 80 |
| Nc1ncc2c(n1)-c1c([nH]c3ccc(C#CC4CC4)cc13)CCCC2 | binding, competition with immobilised ligand | 1 µM | 61 |
| CN(c1ccnc(CNc2nc(Nc3ccc4c(c3)CC(=O)N4)ncc2C(F)(F)F)n1)S(C)(=O)=O | cell-free assay, competition with immobilised ligand | 1 µM | 63 |
| O=C(c1ccc(Nc2nccc(-c3cc4ccccc4s3)n2)cc1)N1CCC(N2CCCC2)CC1 | binding, competition with immobilised ligand | 1 µM | 87 |
| C[C@H]1CCN(c2nccc(-c3cnn4ncccc34)n2)C1 | binding | 1 µM | 95 |
| Cc1nc(C2CCN(C(=O)c3ccc(OC(F)(F)F)cc3N)CC2)c2ncc(N3CCN(C)CC3)cc2n1 | cell-free assay, competition with immobilised ligand | 1 µM | 87 |
| CCN1CCN(Cc2ccc(C(=O)Nc3ccc(C)c(Oc4ccc5c(c4)CC(=O)N5)c3)cc2C(F)(F)F)CC1 | binding, competition with immobilised ligand | 1 µM | 100 |
| Cc1cnn2ncc(-c3ccnc(N(C)C)n3)c2c1 | binding | 1 µM | 91 |
| O=C(c1ccc(Nc2ncc(Cl)c(-c3ccc(Cl)s3)n2)cc1)N1CCC(N2CCCC2)CC1 | binding, competition with immobilised ligand | 1 µM | 64 |
| CC1CCCN1c1nccc(-c2cnn3ncccc23)n1 (stereo not drawn) | binding | 1 µM | 100 |
| CCS(=O)(=O)c1cc2cc(C[C@](O)(CC(C)(C)c3ccc(F)cc3C(N)=O)C(F)(F)F)[nH]c2cn1 | cell-free assay, competition with immobilised ligand | 1 µM | 100 |
| CN(c1nccc(-c2cnn3ncccc23)n1)C1CC1 | binding | 1 µM | 100 |
| O=C(O)[C@@H]1[C@@H](Cn2nnc3ccccc3c2=O)CC[C@H]1C(=O)c1ccc(OCCC2CCOCC2)cc1 | cell-free assay, competition with immobilised ligand | 1 µM | 100 |
| N[C@@H]1CCN(c2nccc(-c3cnn4ncccc34)n2)C1 | binding | 1 µM | 100 |
| N#Cc1ccc(Nc2ccc3[nH]c(=O)[nH]c3c2)c(Cl)c1 | cell-free assay, competition with immobilised ligand | 1 µM | 100 |
